High-throughput results from PubChem.
MC4R antagonist: human MC4R antagonism in cAMP assay. MC4R-expressing cells, MTII-stimulated cAMP, LANCE TR-FRET. inhibition, % at 6.5 µM. hit rate 0.48% among 360,000;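 active = inhibition above its plate's cutoff, the mean of tested wells on that plate plus 3 SD, cut at about 29% in these data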
Target sequence (P32245 whole entry, looked up): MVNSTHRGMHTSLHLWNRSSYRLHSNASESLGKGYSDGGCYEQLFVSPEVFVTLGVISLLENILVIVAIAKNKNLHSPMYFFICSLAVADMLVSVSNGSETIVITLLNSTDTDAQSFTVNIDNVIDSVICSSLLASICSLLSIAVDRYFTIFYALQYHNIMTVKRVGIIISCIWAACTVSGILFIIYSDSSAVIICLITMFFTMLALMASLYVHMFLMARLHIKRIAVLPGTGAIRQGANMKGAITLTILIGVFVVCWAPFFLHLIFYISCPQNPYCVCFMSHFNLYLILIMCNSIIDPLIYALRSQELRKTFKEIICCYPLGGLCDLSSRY
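material = U2OS cells stably expressing human melanocortin 4 receptor (MC4R) | also added = Melanotan II challenge | dosing = single nominal compound dose of 6.5 µM | detection = TR-FRET with Eu-cAMP and labeled anti-cAMP, 671 nm | replication = singlicate | timing = compound 30 min, challenge 1 h, detection 1 h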
Exocytosis inh: lytic granule exocytosis inhibition; inhibition, % at 10 µM; AID 651702; TALL-104 LAMP-1 surface exposure, flow cytometry; cells stimulated with thapsigargin and PMA; hit rate 0.66% among 360,000;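 active = inhibition above about 55%, limit read from the data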
MC4R barr agon: agonists of human melanocortin 4 receptor (MC4R) beta-arrestin. P32245. U2OS MC4R beta-arrestin complementation, luminescence; percent of melanotan II response, DMSO zero. activation, % at 8.9 µM. hit rate 0.98% among 360,000. AID 540308;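 active = activation above a per-plate cutoff, the mean activation of sample wells on that plate plus 3 SD, cut at about 8% in these data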
Myeloid diff 2: myeloid differentiation induction; hit rate 1% among 360,000; calls only at 10 µM; ER-HoxA9 myeloid progenitors, lysozyme-GFP differentiation, flow cytometry;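 active = normalized GFP-positive differentiation at or above the plate's own cutoff, the solvent-only control mean plus 3 SD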;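 note: cells exposed to compound for four days before flow analysis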
EBI2 antag: blocks human EBI2 receptor beta-arrestin signaling; P32249; EBI2 beta-arrestin recruitment, luminescence, 7a,25-OHC stimulated; inhibition, % at 5 µM; hit rate 0.81% among 360,000; AID 651636; in the data active = inhibition above about 38%;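 note: enzyme fragment complementation signal reports receptor beta-arrestin coupling in cells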
Myeloid diff CP1: compounds promoting myeloid differentiation; shares compounds with Myeloid diff 2; ER-HoxA9 myeloid progenitors, GFP/Mac1 double-positive flow; calls only; hit rate 2% among 2,300;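 active = share of green or green-and-red cells above 9 and 9% in run 1 or 4 and 3% in run 2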
GFP autofluor: counter-screen for myeloid differentiation promoters: compound fluorescence. shares compounds with Myeloid diff 2. ER-HoxA9 myeloid progenitors, no estrogen, GFP autofluorescence flow cytometry; vehicle wells 0%, positive control 100%. fluorescence response, % (concentration not given with the values). hit rate 7.4% among 2,300;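 active = over 5% cells positive for green fluorescent reporter, or over 2% positive for both it and APC stain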
Hits are given with their value; i = inactive; ? = inconclusive; nt = no result given; + = active, no number. Shown are actives, neighbours in structure and some others; about 3.7% of the full set was active somewhere.

SMILES	MC4R antagonist	Exocytosis inh	MC4R barr agon	Myeloid diff 2	EBI2 antag	Myeloid diff CP1	GFP autofluor
COC(=O)N1CCCCC1c1cc(C(=O)NCc2cccnc2)no1 (centres undefined)	i	i	i	i	i	nt	nt
O=C(CCCN1C(=O)/C(=C/c2ccco2)SC1=S)Nc1cccc(C(=O)O)c1	i	i	i	i	i	+	i
CC1Cc2ccccc2N1C(=O)Cn1nnc(-c2ccccc2NC(=O)C2CCC2)n1 (centres undefined)	i	i	i	i	i	i	i
CC(=O)Nc1nc(C)c(Oc2ccc(Cl)cc2)c(=O)[nH]1	i	i	i	i	i	nt	nt
Cc1cc(NC(=O)CN2CCC(n3nnc4cc(C(F)(F)F)ccc43)CC2)no1	i	i	i	+	i	i	i
N#Cc1ccc(C(=O)Nc2cc(C3CC3)nn2-c2ccccc2)cc1	i	i	i	i	i	nt	nt
CSC1=NSC2=NC(=O)/C(=C/c3coc4ccc(O)cc4c3=O)C(=N)N12	i	i	i	+	i	i	i
Cc1ccc(S(=O)(=O)CCN2C=CC(C(F)(F)F)=NCC2)cc1	i	i	i	i	i	nt	nt
O=C(CCCc1ccncc1)c1ccccc1	i	i	i	i	i	nt	nt
CC(C)(C)N1C(=O)c2ccccc2NC(=O)C1C(=O)NCCc1ccccc1F (centres undefined)	nt	i	nt	i	i	nt	nt
CC1CCCCN1C(=O)CSc1nc2c(c(=O)n(C)c(=O)n2C)n1C (centres undefined)	i	i	i	i	i	nt	nt
COc1cccc(-c2c(NC(=O)c3ccco3)n(-c3ccc(C)cc3)nc(C)c2=O)c1	i	i	i	+	i	i	i
CCN(CC(=O)Nc1c(F)cccc1F)C(=O)CC1CCCCC1	i	i	i	i	i	i	i
O=C(CNC(=O)OCc1ccccc1)NC1CCCCCCC1	i	i	i	+	i	i	i
CC(C)c1cccc(C(C)C)c1NC(=O)c1ccccc1	i	i	i	i	i	nt	nt
COC(=O)N/N=C\c1cc2c(cc1Br)OCO2	i	i	i	i	i	nt	nt
O=C(CCNS(=O)(=O)c1ccc2c(c1)CCC(=O)N2)NCc1ccc2c(c1)OCO2	i	i	i	i	i	i	i
COc1ccccc1Nc1c2c(nc3ccccc13)CCC2	i	i	i	+	i	i	i
COc1ccc(S(=O)(=O)N(CC(=O)NC2CCCCC2)c2ccc(F)cc2)cc1	i	i	i	i	i	nt	nt
Nc1nccc(NCCSCc2ccccc2)n1	i	i	i	+	i	i	i
CN(C)c1ncnc2c1ncn2C1OC(CO)C(O)C1O (centres undefined)	i	i	i	+	i	i	i
CC(C)C[C@H](NC(=O)N1CCn2c1nc1ccccc12)C(=O)N[C@@H](C(=O)O)c1ccccc1	i	i	i	+	i	i	i
COc1ccc(CCNC(=O)COc2ccc([N+](=O)[O-])cc2)cc1	i	i	i	i	i	nt	nt
Nc1nc2c(s1)CCc1ccccc1-2	i	i	i	i	i	nt	nt
CC(=O)c1cccc(NC(=O)CCc2nc3sc4c(c3c(=O)[nH]2)CCCC4)c1	i	i	i	i	i	nt	nt
SMILES	MC4R antagonist	Exocytosis inh	MC4R barr agon	Myeloid diff 2	EBI2 antag	Myeloid diff CP1	GFP autofluor
O=[N+]([O-])c1ccc(-c2ccc(/C=N/Nc3nc(N4CCCC4)nc(N4CCCC4)n3)o2)cc1	i	i	i	+	i	i	6.0
C[C@@H]1CN([C@H](C)CO)C(=O)c2c(c3ccccc3n2C)-c2ccccc2CO[C@H]1CN(C)Cc1ccc(C(F)(F)F)cc1	i	i	i	i	i	nt	nt
CCOc1cc(S(=O)(=O)NCc2cccnc2)c(C)cc1C	i	i	i	i	i	nt	nt
Cc1ccc(CCNS(=O)(=O)c2cc3c(cc2Cl)NC(=O)CO3)cc1	i	i	i	i	i	nt	nt
COc1ccc(C(=O)Cn2c(NCCCO)nc3ccccc32)cc1	i	i	i	i	i	nt	nt
O=c1[nH]c(CN2CCN(c3ccccc3)CC2)nc2scc(-c3ccccc3)c12	i	i	i	+	i	i	i
O=C(NC1CCN(C(=O)Nc2cccc(F)c2)CC1)C1CCCCC1	i	i	i	i	i	nt	nt
Cc1ccc(-c2ocnc2C(=O)N2CCOCC2)cc1	i	i	i	i	i	nt	nt
O=C(COC(=O)COc1cccc2ccccc12)NCC(F)(F)F	i	i	i	i	i	i	i
Cn1c(=O)c2cc(NC(=O)NCc3ccc(F)cc3)ccc2n1C/C=C/c1ccccc1	i	i	i	+	i	+	i
CC1C(=O)N(Cc2cn(CCC3OCCCO3)nn2)CCS(=O)(=O)N1Cc1ccc(-c2ccc(Cl)cc2)cc1 (centres undefined)	i	i	i	i	i	nt	nt
CC(=O)N1c2ccc(S(=O)(=O)N3CCC(C(=O)Nc4cccc(C(F)(F)F)c4)CC3)cc2CC1C (centres undefined)	i	i	i	?	i	nt	nt
COc1ccc(CCNC(=O)c2cc([C@@H](NC(=O)OC(C)(C)C)C(C)C)sc2N)cc1OC	nt	i	nt	i	i	nt	nt
CCOc1ccc(NC(=O)CSc2ccc3nnc(-c4ccccn4)n3n2)cc1	i	i	i	?	i	nt	nt
CCc1ccc(C(=O)Cc2cc3cccc(OC)c3oc2=O)cc1	i	i	i	i	i	nt	nt
Cc1ccc(-c2nc(SCC(=O)NCC3CCCO3)c(-c3ccc(C)cc3)[nH]2)cc1 (centres undefined)	i	i	i	i	i	i	i
C=CCN([C@H](C(=O)OC)C(C)C)S(=O)(=O)CCNCc1ccccc1	i	i	i	i	i	nt	nt
Cn1c(=O)c2cc(NC(=S)NC3CC3)ccc2n1C/C=C/c1ccccc1	i	i	i	+	i	i	i
O=C(Nc1cccc(-c2cn3c(n2)SCC3)c1)c1ccc2c(c1)OCO2	i	i	i	i	i	nt	nt
Cc1cc(NC(=O)/C=C/c2ccccc2Cl)no1	i	i	i	i	i	i	i
Cc1cccc(C)c1NC(=O)CN(Cc1ccccc1)Cc1ccccc1	nt	i	nt	i	i	nt	nt
O=C(c1ccc(Br)cc1)N(c1ccccn1)C1CCCCC1	i	i	i	i	i	nt	nt
Cc1ccc(NC(=O)CNC(=O)c2ccco2)nc1	i	i	i	i	i	nt	nt
Cn1c(=O)c2cc(NC(=S)NC3CCCCC3)ccc2n1C/C=C/c1ccccc1	i	i	i	i	i	nt	nt
Nc1ncn([C@@H]2O[C@H](CO)[C@@H](O)[C@H]2O)c(=O)n1	i	i	i	i	i	i	5.0
CCOC(=O)N1CCN(c2ncnc3c2[nH]c2ccc(OC)cc23)CC1	i	i	i	i	i	nt	nt
COc1cc(/C=C/C(=O)c2ccc([N+](=O)[O-])o2)ccc1O	i	i	i	?	i	nt	nt
